Columns and labels:
Human alphaherpesvirus 1 [1] = test: Concentration required to inhibit replication of HSV-1 cell by 50%; assay type: functional; settings: Human alphaherpesvirus 1, HSV-1; read-out: ED50 (the source's name)
Outline: (§1)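 Confluent Vero monolayers in Dulbecco's medium + 10% fetal calf serum were infected with HSV-1 strain CL-101 at MOI 10. After 1 h adsorption at 37 °C, the inoculum was removed and the cells washed with PBS. Compound in serum-containing medium was added for 40 h at 37 °C. Virus released by one freeze-thaw was titred by plaque assay on Vero cells. Percent inhibition was pfu relative to drug-free cultures. ED50 came from dose-response curves of at least two independent experiments.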

Human alphaherpesvirus 1 [2] = test: In vitro percent inhibition of replication of HSV-1 cells at 1.25 uM concentration; assay type: functional; settings: Human alphaherpesvirus 1, HSV-1; outline: as §1
[3] = In vitro percent inhibition of replication of S-180 cells at 12.5 uM concentration; assay type: functional; settings: Mus musculus
Outline: (§2)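 Mouse L1210 and S-180 suspension cultures were kept in Fischer's medium + 10% horse serum at 37 °C, 5% CO2. Exponentially growing cells at 2 × 10⁴ cells/mL were given compound. The increase in cell number versus drug-free control was counted after 24, 48 and 72 h. ED50 came from dose-response curves of at least two independent experiments.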

L1210 [4] = test: In vitro percent inhibition of replication of L1210 cells at 12.5 uM concentration; assay type: functional; settings: Mus musculus; outline: as §2
Human alphaherpesvirus 1 [5] = test: In vitro percent inhibition of replication of HSV-1 cells at 12.5 uM concentration; assay type: functional; settings: Human alphaherpesvirus 1, HSV-1; outline: as §1
Human alphaherpesvirus 1 [6] = test: In vitro percent inhibition of replication of HSV-1 cells at 100 uM concentration; assay type: functional; settings: Human alphaherpesvirus 1, HSV-1; outline: as §1
[7] = In vitro percent inhibition of replication of S-180 cells at 100 uM concentration; assay type: functional; settings: Mus musculus; outline: as §2
L1210 [8] = test: In vitro percent inhibition of replication of L1210 cells at 100 uM concentration; assay type: functional; settings: Mus musculus; outline: as §2
Human alphaherpesvirus 1 [9] = test: In vitro percent inhibition of replication of HSV-1 cells at 50 uM concentration; assay type: functional; settings: Human alphaherpesvirus 1, HSV-1; outline: as §1
Vero [10] = test: In vitro percent inhibition of replication of vero cells at 400 uM concentration; assay type: functional; settings: Chlorocebus sabaeus
Outline: (§3)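 Uninfected Vero cells were seeded at 0.1 confluency in Dulbecco's medium + 10% fetal calf serum and grown 1 day at 37 °C, 5% CO2. Compound was then added in growth medium. Cells were detached with 0.125% trypsin/0.02% EDTA for 15 min at 37 °C, dispersed by pipetting, stained with Trypan blue and counted by hemocytometer. ED50 came from dose-response curves of at least two independent experiments.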

[11] = In vitro percent inhibition of replication of S-180 cells at 200 uM concentration; assay type: functional; settings: Mus musculus; outline: as §2
[12] = In vitro percent inhibition of replication of S-180 cells at 50 uM concentration; assay type: functional; settings: Mus musculus; outline: as §2
L1210 [13] = test: In vitro percent inhibition of replication of L1210 cells at 50 uM concentration; assay type: functional; settings: Mus musculus; outline: as §2
Vero [14] = test: In vitro percent inhibition of replication of vero cells at 100 uM concentration; assay type: functional; settings: Chlorocebus sabaeus; outline: as §3
L1210 [15] = test: In vitro percent inhibition of replication of L1210 cells at 200 uM concentration; assay type: functional; settings: Mus musculus; outline: as §2
[16] = Concentration required to inhibit replication of S-180 cell by 50%; assay type: functional; settings: Mus musculus, read-out: ED50 (the source's name); outline: as §2
[17] = Therapeutic index was determined as the ratio fo ED50(vero)/ ED50(HSV-1); settings: monkey, Vero cells
Outline: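 Ratio of ED50 for uninfected Vero cell replication (cell counts after compound exposure) to ED50 for HSV-1 yield in Vero cells (plaque titration after 40 h infection at MOI 10). Both ED50 values were estimated from dose-response curves of at least two independent experiments.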

[18] = In vitro percent inhibition of replication of S-180 cells at 25 uM concentration; assay type: functional; settings: Mus musculus; outline: as §2
L1210 [19] = test: Concentration required to inhibit replication of L1210 cell by 50%; assay type: functional; settings: Mus musculus, read-out: ED50 (the source's name); outline: as §2
Vero [20] = test: In vitro percent inhibition of replication of vero cells at 200 uM concentration; assay type: functional; settings: Chlorocebus sabaeus; outline: as §3
Vero [21] = test: Concentration required to inhibit replication of vero cell by 50%; assay type: functional; settings: Chlorocebus sabaeus, read-out: ED50 (the source's name); outline: as §3
Vero [22] = test: In vitro percent inhibition of replication of vero cells at 50 uM concentration; assay type: functional; settings: Chlorocebus sabaeus; outline: as §3
L1210 [23] = test: In vitro percent inhibition of replication of L1210 cells at 25 uM concentration; assay type: functional; settings: Mus musculus; outline: as §2
Human alphaherpesvirus 1 [24] = test: In vitro percent inhibition of replication of HSV-1 cells at 10 uM concentration; assay type: functional; settings: Human alphaherpesvirus 1, HSV-1; outline: as §1
L1210 [25] = test: In vitro percent inhibition of replication of L1210 cells at 400 uM concentration; assay type: functional; settings: Mus musculus; outline: as §2
Human alphaherpesvirus 1 [26] = test: In vitro percent inhibition of replication of HSV-1 cells at 20 uM concentration; assay type: functional; settings: Human alphaherpesvirus 1, HSV-1; outline: as §1
Vero [27] = test: In vitro percent inhibition of replication of vero cells at 25 uM concentration; assay type: functional; settings: Chlorocebus sabaeus; outline: as §3
Human alphaherpesvirus 1 [28] = test: In vitro percent inhibition of replication of HSV-1 cells at 5 uM concentration; assay type: functional; settings: Human alphaherpesvirus 1, HSV-1; outline: as §1
Human alphaherpesvirus 1 [29] = test: In vitro percent inhibition of replication of HSV-1 cells at 80 uM concentration; assay type: functional; settings: Human alphaherpesvirus 1, HSV-1; outline: as §1
Vero [30] = test: In vitro percent inhibition of replication of vero cells at 5 uM concentration; assay type: functional; settings: Chlorocebus sabaeus; outline: as §3
Human alphaherpesvirus 1 [31] = test: In vitro percent inhibition of replication of HSV-1 cells at 40 uM concentration; assay type: functional; settings: Human alphaherpesvirus 1, HSV-1; outline: as §1
Vero [32] = test: In vitro percent inhibition of replication of vero cells at 10 uM concentration; assay type: functional; settings: Chlorocebus sabaeus; outline: as §3
[33] = In vitro percent inhibition of replication of S-180 cells at 0.1 uM concentration; assay type: functional; settings: Mus musculus; outline: as §2
Vero [34] = test: In vitro percent inhibition of replication of vero cells at 1 uM concentration; assay type: functional; settings: Chlorocebus sabaeus; outline: as §3

Compound | EC50 (Human alphaherpesvirus 1 [1]) [µM] | inhibition at 100 µM (Human alphaherpesvirus 1 [6]) [%] | inhibition at 100 µM [7] [%] | inhibition at 100 µM (L1210 [8]) [%] | inhibition at 50 µM [12] [%] | inhibition at 50 µM (L1210 [13]) [%] | inhibition at 100 µM (Vero [14]) [%] | EC50 [16] [µM] | selectivity ratio [17] | inhibition at 25 µM [18] [%] | EC50 (L1210 [19]) [µM] | EC50 (Vero [21]) [µM] | inhibition at 50 µM (Vero [22]) [%] | inhibition at 25 µM (L1210 [23]) [%] | inhibition at 10 µM (Human alphaherpesvirus 1 [24]) [%] | other results
CC(=O)OC[C@H]1OC(n2cc(C(F)(F)C(F)(F)F)c(=O)[nH]c2=O)C[C@H]1OC(C)=O (stereo partly drawn) | 12.5 | – | – | – | – | – | – | – | – | – | – | – | – | – | – | inhibition at 1.25 µM (Human alphaherpesvirus 1 [2]): 26%; inhibition at 12.5 µM [3]: 37%; inhibition at 12.5 µM (L1210 [4]): 14%; inhibition at 12.5 µM (Human alphaherpesvirus 1 [5]): 51%
O=c1[nH]c(=O)n(C2C[C@@H](O)[C@@H](CO)O2)cc1C(F)(F)C(F)(F)F (stereo partly drawn) | > 400 | 15 | 28 | 17 | – | – | – | – | – | – | – | – | – | – | – | –
O=c1[nH]c(=O)n(C2O[C@H](CO)[C@@H](O)[C@@H]2O)cc1C(F)(F)F (stereo partly drawn) | 5 | 99 | 59 | 66 | 46 | 33 | 4 | 65 | 64 | 41 | 70 | 320 | 0 | 19 | 74 | inhibition at 50 µM (Human alphaherpesvirus 1 [9]): 88%; inhibition at 400 µM (Vero [10]): 66%; inhibition at 200 µM [11]: 71%; inhibition at 200 µM (L1210 [15]): 84%; inhibition at 200 µM (Vero [20]): 14%; inhibition at 400 µM (L1210 [25]): 87%
CC(=O)OC[C@H]1OC(n2cc(C(F)(F)F)c(=O)[nH]c2=O)[C@H](OC(C)=O)[C@H]1OC(C)=O (stereo partly drawn) | 7 | – | 95 | 95 | 60 | 58 | 100 | 25 | 6.4 | 47 | 45 | 45 | 57 | 13 | 61 | inhibition at 20 µM (Human alphaherpesvirus 1 [26]): 92%; inhibition at 25 µM (Vero [27]): 8%; inhibition at 5 µM (Human alphaherpesvirus 1 [28]): 17%; inhibition at 80 µM (Human alphaherpesvirus 1 [29]): 98%; inhibition at 5 µM (Vero [30]): 0%; inhibition at 40 µM (Human alphaherpesvirus 1 [31]): 97%
O=c1[nH]c(=O)n([C@H]2C[C@H](O)[C@@H](CO)O2)cc1C(F)(F)F [TRIFLURIDINE] | – | – | – | – | – | – | – | – | – | – | – | – | – | – | – | inhibition at 10 µM (Vero [32]): 100%; inhibition at 0.1 µM [33]: 100%; inhibition at 1 µM (Vero [34]): 63%

— ChEMBL document CHEMBL1122491, “Synthesis and biological activity of 5-(trifluoromethyl)- and 5-(pentafluoroethyl)pyrimidine nucleoside analogues” (J Med Chem, 1983)
